The source made the active and inactive calls. No cut-off for these calls is given here.
Assays:
K562 [1] = test: Induction of apoptosis in human K562 cells assessed as chromatin condensation at 10 uM incubated for 48 hrs by Hoechst 33342 staining based fluorescence microscopy; assay type: functional, cell-based
Procedure, shortened: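 K562 cells (8 × 10³/well) on poly-D-lysine-coated wells, allowed to adhere overnight. Stained with Hoechst 33342 for 30 min, washed with PBS, resuspended in medium, then treated at 10 μM for 48 h.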

K562 [2] = test: Induction of cell cycle arrest in human K562 cells assessed as accumulation at G2/M phase at 10 uM incubated for 48 hrs by propidium iodide staining based flow cytometry (reference value: 27.4%); assay type: functional
K562 [3] = test: Induction of apoptosis in human K562 cells assessed as reduction in pro-caspase-6 levels at 10 uM incubated for 48 hrs by Western blot method relative to basal level; assay type: functional; conditions: K562, 48 h
Procedure, shortened: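 K562 cells were seeded at 1.5 × 10⁵/well and treated 48 h. Lysate protein was measured by Lowry assay and run on SDS-PAGE. Blots on nitrocellulose were probed with alkaline phosphatase-conjugated antibodies to pro-caspases 3 and 6. Loading was checked by Ponceau red and β-actin immunoblot, with level expressed against basal. Three independent experiments.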

K562 [4] = test: Induction of cell cycle arrest in human K562 cells assessed as accumulation at G2/M phase at 10 uM incubated for 24 hrs by propidium iodide staining based flow cytometry (reference value: 31.6%); assay type: functional
OVCAR-4 = test: Growth inhibition of human OVCAR4 cells by NCI standard protocol based method; assay type: functional
Procedure, shortened: (§1)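 NCI full 60-cell-line panel, 5-dose assay to the NCI standard protocol. GI₅₀ is the molar concentration inhibiting 50% net cell growth. Mean graph midpoint is averaged over all lines; where the effect is not reached, the highest tested concentration is used.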

[5] = Growth inhibition of human BT549 cells by NCI standard protocol based method; assay type: functional; conditions: BT-549; procedure, shortened: as §1

SMILES | Activity (K562 [1]) | Activity (K562 [2]) | inhibition at 10 µM (K562 [3]) | Activity (K562 [4]) | GI50 (OVCAR-4) | GI50 [5]
NC(=O)c1cc(I)ccc1NC(=O)COc1ccccc1 | Active | 13.3% | 20% | 2.4% |  | 
COc1cc(NC(=O)COc2ccccc2)c(C(N)=O)cc1OC | Active | 31.2% | 50% | 2.8% | > 100 µM | 0.77 µM
COc1ccc(NC(=O)COc2ccccc2)c(C(N)=O)c1 |  |  |  |  | > 100 µM | 
